Series [1] can be described thus: Partition coefficient (logP). As to conditions: octanol/water. It is filed as physicochemical. The gist of the method: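 Log P obtained by a correlation method at pH 6.5.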
Series [2] in a line: Acid dissociation constant of the compound. The format is ADME.

What is called logP is the decadic logarithm of the partition coefficient of the neutral form, usually between octanol and water. Read a low logP as lower lipophilicity. Take `CC(C)C[C@H](O)[C@H](O)[C@@H](N)CC1CCCCC1`: the logP in series [1] worked out at 1.86. Same read-out and setting: the figure for `CC(C)C[C@H](O)[C@H](O)[C@H](CC1CCCCC1)NC(=O)/C=C/c1ccccc1` is 3.61. Still for that read-out and setting: the figure for `CC(C)C[C@H](O)[C@H](O)[C@H](CC1CCCCC1)NC(=O)CCCCCc1ccccc1` is 4.66. For orientation: pKa means the pH at which an ionisable group is half protonated. Read a high pKa as a group that holds its proton tightly. Take `CC(C)C[C@H](O)[C@H](O)[C@H](CC1CCCCC1)NC(=O)C[C@@H](NC(=O)OC(C)(C)C)C(=O)O`: the pKa in series [2] is 4.7. The compound also displayed a logP in series [1] of 2.06. The like results for `CC(C)C[C@H](O)[C@H](O)[C@H](CC1CCCCC1)NC(=O)[C@H](Cc1csc(N)n1)NC(=O)[C@H](Cc1ccccc1)NS(=O)(=O)N1CCN(C(=O)CCC(=O)O)CC1` were, in that order, 5.9 and 2.03.

`CC(C)C[C@H](O)[C@H](O)[C@H](CC1CCCCC1)NC(=O)[C@H](Cc1csc(N)n1)NC(=O)[C@H](Cc1ccccc1)NS(=O)(=O)N1CCOCC1` registered a lipophilicity (logP) in series [1] of 3.01.

As for `CC(C)C[C@H](O)[C@H](O)[C@H](CC1CCCCC1)NC(=O)CN`, the pKa in series [2] came out at 7.5. Besides, the log partition coefficient (logP) in series [1] is 1.52.

In series [1], `CCCC[C@H](NC(=O)[C@H](Cc1ccccc1)n1cccc1)C(=O)N[C@@H](CC1CCCCC1)[C@@H](O)[C@@H](O)CC(C)C` yielded a log partition coefficient (logP) of 4.9.

Values taken from ChEMBL document CHEMBL1128674, “Evaluation of physicochemical parameters important to the oral bioavailability of peptide-like compounds: implications for the synthesis of renin inhibitors” (J Med Chem, 1995).
